Cardio protect: myocardial damage modulation in H9c2 cells | H9c2 cardiomyocytes, H2O2 injury protection, ATPLite, 2 h | protection from H2O2 cell death, % at 20 µM | actives 0.63% (n = 360,000) | AID 588492;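 active = compounds giving at least 50% protection of heart cells from peroxide-induced death in the single-dose screen, raw or plate-pattern-corrected value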;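 also: 0% = DMSO wells with peroxide and 100% = DMSO wells without peroxide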
MT1-MMP act inh: MT1-MMP (human) activation inhibition; GFP/RFP ratio change, % at 20 µM; HT1080 RFP-PRO-GFP cells, GFP/RFP ratio fluorescence, overnight; percent of plate control window, DMSO zero; actives 0.061% (n = 360,000); P50281;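 active = GFP/RFP ratio change of at least 30% with cell ATP level not reduced by more than half and red fluorescence within 50% of control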
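Read-out: GFP/RFP fluorescence ratio; Test system: RFP-PRO-GFP reporter HT1080 cells; Compound dosing: single-point 20 µM compound, 1% DMSO; Times: overnight compound exposure at 37 °C.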
Tn6 DDE FP: inhibitors of Tn6 peptide binding to human fibrin DD(E); Fibrin DD(E) TRITC-Tn6 fluorescence polarization displacement; inhibition, % at 8.3 µM; actives 0.21% (n = 370,000);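 active = inhibition above a per-campaign cutoff: mean of compounds within control limits plus 3 SD, cut at about 15% in these data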;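 also: 0% = median of all compound wells on the plate and 100% = blocking peptide control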
Target sequence (P02675 whole entry, looked up): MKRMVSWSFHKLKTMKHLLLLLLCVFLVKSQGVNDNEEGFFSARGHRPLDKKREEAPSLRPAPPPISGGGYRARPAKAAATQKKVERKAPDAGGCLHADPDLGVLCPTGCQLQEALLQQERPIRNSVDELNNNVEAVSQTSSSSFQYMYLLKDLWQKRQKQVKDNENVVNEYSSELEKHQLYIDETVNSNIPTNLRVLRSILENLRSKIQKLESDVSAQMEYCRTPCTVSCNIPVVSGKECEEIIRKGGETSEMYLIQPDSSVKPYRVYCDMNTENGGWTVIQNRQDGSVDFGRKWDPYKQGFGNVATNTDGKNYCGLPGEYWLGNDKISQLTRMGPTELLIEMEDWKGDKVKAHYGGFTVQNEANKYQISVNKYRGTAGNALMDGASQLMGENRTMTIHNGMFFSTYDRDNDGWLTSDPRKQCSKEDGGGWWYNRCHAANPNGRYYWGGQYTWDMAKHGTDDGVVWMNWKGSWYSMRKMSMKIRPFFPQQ
DAGLB inh: blocks human DAGLB lipase activity. AID 504411. Q8NCG7. actives 0.059% (n = 340,000). inhibition, % at 5.17 µM. HEK293T DAGLB membrane lysate, EnzChek fluorogenic substrate; in the data active = inhibition above about 34%;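 also: 0% = enzyme with vehicle and 100% = wells lacking enzyme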
TAG inh: reduces triacylglycerol accumulation in H9c2 cells; inhibition, % at 12.5 µM; actives 0.66% (n = 230,000); Nile Red lipid (TAG) fluorescence; cells loaded with 200 µM oleic acid;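 active = pattern-corrected inhibition of lipid staining of at least 50% with the nuclear-stain viability signal not falling by more than 50%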;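 also: 0% = DMSO wells and 100% = triacsin C control wells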
DDE Tn7 FP inh: inhibitors of Tn7 peptide binding to human fibrin DD(E) | FP displacement of FITC-Tn7 peptide from fibrin DD(E); 0% = median of compound wells per plate | P02675 | inhibition, % at 8.3 µM | actives 0.13% (n = 370,000);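 active = inhibition above the mean of compounds falling within the control limits plus 3 SD of them, cut at about 14% in these data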;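 also: 0% = plate median of compound wells and 100% = 10 µM Aha-Tn7 peptide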
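Assay system: human fibrin DD(E). Input: DD(E) 2 µM final. Medium: Tris buffer with calcium and detergent, pH 7.8. Compound dosing: single point at 8.3 µM. Timing: 10 min plus 3 h, room temperature. Technique: fluorescence polarization of the labelled Tn7 tracer. Read-out: percent inhibition. Replicates: singlicate testing.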
The depositor's hits bear a star; x = no result given. The list is not random: actives were taken first. Their share in the collection is about 1.4%.

SMILES	Cardio protect	MT1-MMP act inh	Tn6 DDE FP	DAGLB inh	TAG inh	DDE Tn7 FP inh
O=C(CCC(=O)N/N=C/c1ccc(Br)s1)NCc1ccccc1	0	-3	-3	0	x	2
Cc1ccc(NC(=O)CSc2nc(-c3ccco3)cc(C(F)(F)F)n2)cc1C	-10	-17	1	-6	x	-6
O=C(NCCN1CCN(c2ccccc2F)CC1)c1cccn2c(=O)c3ccccc3nc12	71*	6	-5	-1	30	-2
CN(C)c1ccc(C(C(=O)NCC2CCCO2)N(Cc2ccco2)C(=O)c2snc(C(N)=O)c2N)cc1 (centres undefined)	52*	3	6	-1	x	0
Cc1cccc(NCc2ccc(O)c3ncccc23)c1	58*	-20	2	5	-13	3
COc1ccc2c(c1)c(C(=O)CN1CCOCC1)c(C)n2C	4	-2	4	0	-23	-3
CCCN(CC(=O)Nc1ccccc1C)C(=O)Cc1n[nH]c(=O)c2ccccc12	60*	-1	-7	-4	10	-4
CCOc1ccc(-n2c(SCC(=O)Nc3cccc4ccccc34)nnc2-c2ccccc2)cc1	x	x	-2	x	x	-5
c1ccc2c(c1)ccc1ccccc12	0	4	4	-5	x	0
COCCn1nnnc1C(C(C)C)N(Cc1cccnc1)Cc1cc2cc(OC)ccc2[nH]c1=O (centres undefined)	61*	-4	0	-5	6	2
COc1ccccc1Nc1nnc(SCc2nnc(-c3cc(OC)c(OC)c(OC)c3)o2)s1	21	6	-3	2	x	-5
Nc1c(C(=O)N/N=C/c2cccnc2)oc2nc(-c3ccccc3)cc(-c3ccco3)c12	68*	-5	-3	x	-17	5
COc1cc(OC)c(OC)cc1/C=C1/Cc2ccccc2C1=O	-6	-135	1	-14	x	0
CN(C)CC(=O)N[C@@H]1C[C@@H]2O[C@@H](CO)CC[C@@H]2O[C@@H]1CCc1ccc(C2=CCCCC2)cc1	x	x	4	x	x	0
Nc1nc2cc3c(cc2cc1C(=O)NCCc1c[nH]c2ccccc12)OCO3	x	x	-11	x	x	1
O=C(N/N=C/c1ccc(OC(=O)c2ccccc2Cl)cc1)c1cc(O)cc(O)c1	54*	5	-20	-3	5	7
COc1ccc2occ(C(=O)c3coc4ccc(O)c(CN(C)C)c34)c2c1	61*	-16	6	2	x	6
Cc1cccc(N=Cc2cc(Br)cc(Cl)c2O)c1	54*	2	-1	6	x	-6
Cc1ccc(C)c(S(=O)(=O)N2CCN(C(=O)CCc3nc4ccccc4c(=O)[nH]3)CC2)c1	57*	-1	0	0	0	5
COc1cccc(-c2nnc(SCC(=O)OC(C)C)n2-c2ccc(Cl)cc2)c1	x	x	3	x	x	-2
COC(=O)[C@]12C[C@H](CC(=O)NCc3ccccc3)C(=O)N(Cc3ccc(Cl)cc3Cl)C1=C[C@H](COCc1ccccc1)O[C@@H]2C	x	x	1	x	x	4
COC(=O)c1[nH]c2c(c1C)C(=O)CC(c1cc(OC)ccc1OC)C2 (centres undefined)	57*	2	-5	1	x	-1
Cc1ccc(O)c(CP(=O)(c2ccccc2)c2ccccc2)c1	-1	8	2	-1	x	-4
Cc1nnc2ccc(-c3cccc(NC(=O)c4ccc(Cl)nc4)c3)nn12	63*	10	0	-3	29	-1
COc1cc(/C=C2\CC/C(=C\c3cc(OC)c(O)c(OC)c3)C2=O)cc(OC)c1O	65*	49	-29	3	1	4
Cc1ccc2[nH]c(=O)c(C3C(C#N)=C(N)Oc4c3ccc3cccnc43)cc2c1 (centres undefined)	64*	-13	2	29	-20	-6
Cc1cc(C)nc(SCC(=O)Nc2ccc(S(=O)(=O)Nc3nccs3)cc2)n1	19	1	4	-1	x	-2
